A word on the mortality: it is the share of the test organisms that died. As usually defined, the LC50 is the concentration lethal to half of the exposed cells or organisms.

What all share (format): functional
For one experiment, the system named is Cladosporium cucumerinum. Description: Fungicidal activity against Cladosporium cucumerinum assessed as growth inhibition at 50 ug/ml at 23 degC after 3 days. As to conditions: 72 h, read-out: GI. Put shortly:
(§1)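 Test solutions were made at 500 µg/mL and mixed 1:9 with agar medium to give 50 µg/mL plates. A 4 mm plug from the edge of actively growing mycelium was placed at the plate centre and incubated at 23 °C. Colony diameter was measured after 3 days against a sterile water plus medium blank, in triplicate. Inhibition = [(C − T)/C] × 100%.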

The subject of another experiment is Fusarium graminearum. Briefly: Fungicidal activity against Fusarium graminearum assessed as growth inhibition at 50 ug/ml at 23 degC after 3 days. The following applies: 72 h, read-out: GI. A digest of the protocol:
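Mycelial growth test in agar plates with 50 µg/mL final compound (from 500 µg/mL solution diluted into medium). A 4 mm plug from active mycelium fringe is placed centrally and incubated at 23 °C. Diameter is read after 3 days against a sterile water plus medium blank, in triplicate. Inhibition I = [(C − T)/C] × 100%.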

For a further experiment, the system named is Cucumis sativus. Briefly: Growth regulation of Cucumis sativus (cucumber) seeds assessed as rhizogenesis at 10 ug/ml at 24 degC after 3 days by cucumber cotyledon test. A digest of the protocol: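 Cucumber seeds (JINKE No. 4) were germinated in the dark at 24 °C for 3 days, and cotyledons of uniform size were selected. Sample in DMF (10 µg/mL) was sprayed onto filter paper and dried, then the paper was wetted with distilled water. Ten cotyledons were incubated in the dark at 24 °C for 3 days. Rhizogenesis was counted per 10 hypocotyls, in triplicate, with a distilled-water control and Student's t test.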

In experiment [1] the test system is Aphis medicaginis. Briefly: Insecticidal activity against Aphis medicaginis in soybean tender shoots assessed as mortality at 0.2 mg/ml treated for 5 secs measured after 48 hr. Put shortly: (§2)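 Insects held at 26 °C, 60% relative humidity, 14 h photoperiod. Acetone stock at 0.5 mg/mL is diluted with water containing TW-20. Soybean tender shoots bearing 60 insects are dipped for 5 s, drained, then kept under the same conditions. Mortality is scored after 48 h relative to untreated controls, in triplicate.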

Experiment [2] concerns Aphis medicaginis. Description: Insecticidal activity against Aphis medicaginis in soybean tender shoots assessed as mortality at 0.5 mg/ml treated for 5 secs measured after 48 hr. Put shortly: as §2
For the next experiment, the system named is Alternaria solani. Description: Fungicidal activity against Alternaria solani assessed as growth inhibition at 50 ug/ml at 23 degC after 3 days. The following applies: 72 h, read-out: GI. A digest of the protocol: as §1
In the next experiment the test system is Mycosphaerella arachidis. Description: Fungicidal activity against Mycosphaerella arachidis assessed as growth inhibition at 50 ug/ml at 23 degC after 3 days. As to conditions: 72 h, read-out: GI. Put shortly: as §1
Another experiment deals with Tetranychus cinnabarinus. Description: Insecticidal activity against Tetranychus cinnabarinus (carmine spider mite) in soybean tender shoots assessed as mortality at 0.2 mg/ml treated for 5 secs measured after 48 hr. A digest of the protocol:
as §2

For experiment [3], the system named is Aphis medicaginis. Description: Insecticidal activity against Aphis medicaginis in soybean tender shoots assessed as mortality treated for 5 secs measured after 48 hr.
Experiment [4] deals with Botryosphaeria berengeriana. Briefly: Fungicidal activity against Botryosphaeria berengeriana assessed as growth inhibition at 50 ug/ml at 23 degC after 3 days. A digest of the protocol:
as §1

Molecules are shown by their SMILES. ≈ marks a conversion by molar mass, not a printed value. Calls of active or inactive are those of the source. The calls are words filed in the database; no cut-off is given here.

Take `Cn1nc(C(F)(F)F)c(/C=N/OCc2cnc(Cl)s2)c1Oc1ccc(Cl)cc1Cl`: the inhibition of growth at 50 µg/mL in the experiment on Cladosporium cucumerinum is 32.3%; with Fusarium graminearum, 24.3%; with Alternaria solani, 29.2%; in the experiment on Mycosphaerella arachidis, 42.5%. In addition, in the experiment on Cucumis sativus, the Activity was determined as 72.3%. Further, the mortality at 200 µg/mL came out at 86.3% in the experiment on Aphis medicaginis [1] and 7.2% in the experiment on Tetranychus cinnabarinus. For the same compound, in the experiment on Aphis medicaginis [2], the mortality at 500 µg/mL turned out to be 97.4%. Besides, the 50% lethal concentration (LC50) in the experiment on Aphis medicaginis [3] was found to be 22.9 µg/mL (≈ 47.1 µM). Moreover, the “growth inhibition (GI)” value in [4] was “inactive”.

`Cn1nc(C(F)(F)F)c(/C=N/OCc2cnc(Cl)s2)c1Sc1ccc(Cl)cc1`: the inhibition of growth at 50 µg/mL was 18.9% in the experiment on Cladosporium cucumerinum; 32.6% in the experiment on Fusarium graminearum; 28.8% in the experiment on Alternaria solani; 25.8% with Mycosphaerella arachidis; 42.4% in experiment [4] (72 h, read-out: GI). In the experiment on Cucumis sativus, the Activity came to 34.7%. Moreover, the mortality at 200 µg/mL in the experiment with Aphis medicaginis [1] was found to be 80.4%; in the experiment with Tetranychus cinnabarinus, 11.3%. In the experiment with Aphis medicaginis [2], the mortality at 500 µg/mL turned out to be 91.4%. In the experiment on Aphis medicaginis [3], the median lethal concentration (LC50) came to 26.2 µg/mL (≈ 56.1 µM).

(Values after ChEMBL document CHEMBL3044850, “Synthesis and biological activities of novel pyrazole oxime derivatives containing a 2-chloro-5-thiazolyl moiety” (2008).)
